Screens as filed in PubChem BioAssay.
A selection: hits, their analogues and other compounds. The true share with any hit is near 2.9%.
Tn7 DDE FP: inhibitors of Tn7 peptide binding to fibrin DD(E), primary screen, biochemical, fluorescence polarization, human fibrin, Tn7 probe | FP displacement of FITC-Tn7 peptide from fibrin DD(E); 0% = median of compound wells per plate | inhibition, % at 8.3 µM | 0.13% of 370,000 active | Fibrinogen beta chain (Homo sapiens), P02675;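 active = inhibition above the mean of compounds falling within the control limits plus 3 SD of them, cut at about 14% in these data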
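Assay system: Human clot-derived fibrin DD(E) complex | Buffer or medium: Tris/NaCl/CaCl2 buffer, pH 7.8 | Repeats: One replicate per compound | Benchmarks: Aha-Tn7 high control | Measure: % inhibition scaled between sample-field median and high-control FP | Schedule: 10 min plus 3 h, room temperature | Signal: Fluorescence polarization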
CendR NRP1 mod: modulators of CendR peptide binding to NRP-1, primary screen, biochemical, fluorescence polarization, uHTS; AID 602438, 2012; FAM-RPARPAR peptide binding to NRP-1; Neuropilin-1 (Homo sapiens), O14786; 0.85% of 360,000 active; inhibition, % at 25 µM;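 active = inhibition or corrected inhibition above about 18%, plus a signal ratio from 0.5 to 1.5, limit read from the data, passing the limit was not always enough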
CRFBP-R2 block: antagonists of CRF-BP/CRF-R2 complex, primary screen, cell-based, HEK293, calcium dye fluorescence, uHTS. CRF-induced calcium fluorescence. inhibition, % at 11.8 µM. 0.59% of 350,000 active;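 active = inhibition of the ligand-induced calcium signal above about 50% at the single tested concentration, limit read from the data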
CRFR2-BP ag: agonists of CRF-BP/CRF-R2 complex, primary screen, cell-based, HEK293, calcium dye fluorescence, uHTS; CRF-binding protein / CRF receptor 2 complex (human); calcium dye fluorescence (FLIPR); percent of saturating CRF peptide response; activation, % at 13.2 µM; 0.46% of 350,000 active; AID 588473, 2011;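 active = activation of at least 50%, plus an integration ratio under a set limit after plate pattern correction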
Tn6 DDE FP: inhibitors of Tn6 peptide binding to fibrin DD(E), primary screen, biochemical, fluorescence polarization, human fibrin, Tn6 probe; Fibrin DD(E) TRITC-Tn6 fluorescence polarization displacement; Fibrinogen beta chain (Homo sapiens), P02675; inhibition, % at 8.3 µM; 0.21% of 370,000 active;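 active = inhibition above a per-campaign cutoff: mean of compounds within control limits plus 3 SD, cut at about 15% in these data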
proKLK7 act: proKLK7 zymogen activators, primary screen, biochemical, fluorescence intensity; Kallikrein-7 (Homo sapiens), P49862; purified proKLK7, EDANS-DABCYL substrate fluorescence; 100% is mature enzyme control, 0% vehicle; activation, % at 7 µM; 0.9% of 370,000 active; AID 652039, 2013;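 active = activation above the mean of all tested compounds plus 3 SD, computed per campaign excluding outliers beyond control limits, cut at about 13% in these data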
Large screens that a line does not name were inactive.

O=C(/C=C/c1cccs1)NC(=S)NNC(=O)c1ccccc1O	CRFR2-BP ag 63
COc1ccc(-c2cc(-c3nnc(SCC(=O)NC4CCCCC4)n3N)[nH]n2)cc1	none (no result: CendR NRP1 mod, CRFBP-R2 block, CRFR2-BP ag)
COc1cc(NC(=O)CSc2nc3c(C)ccc(C)c3cc2C)c(C(=O)O)cc1OC	CRFBP-R2 block 99
CCOc1cc(C(=O)N2CCC(CC3CC(c4ccccc4)=NO3)(C(=O)NCc3ccc(OC)cc3)CC2)cc(OCC)c1OCC (stereo not drawn)	CendR NRP1 mod 45
O=S1(=O)c2ccc(Br)cc2OC[C@@H](Cc2ccccc2)N1Cc1cn(CCC2OCCO2)nn1	none (no result: CendR NRP1 mod, CRFBP-R2 block, CRFR2-BP ag)
CCCc1cc(=O)oc2cc(C)cc(OCC(=O)NCCCn3ccnc3)c12	none
COc1cc(C=O)ccc1OCCOCCOc1ccc(Cl)cc1Cl	CRFBP-R2 block 69
COc1ccc(C(=O)NNC(=S)NC(=O)/C=C/c2cccs2)cc1	none
CCOC(=O)N1C(=O)C[C@](Sc2ccc(OC)cc2)(C(=O)N2CCOCC2)[C@H]1c1ccc(OC)cc1	none (no result: CendR NRP1 mod, CRFBP-R2 block, CRFR2-BP ag)
Cn1c(-c2c(N)n(CCc3ccccc3)c3nc4ccccc4nc23)nc2ccccc21	CRFR2-BP ag 51 (no result: Tn7 DDE FP, Tn6 DDE FP, proKLK7 act)
O=C1C(Cl)=C(Nc2ccccc2)C(=O)c2ccccc21	CRFBP-R2 block 83
C/C(C=NNC(=O)CSc1nnc(-c2ccccc2)n1-c1ccc(C)cc1)=C\c1ccco1	none (no result: CendR NRP1 mod, CRFBP-R2 block, CRFR2-BP ag)
O=C(O)CCN1C(=O)/C(=C/c2ccc(-c3nc4ccccc4s3)o2)SC1=S	none
CCCCCCCCCOC(=O)C1N2C(=O)[C@@H](NC(=O)COc3ccccc3)[C@H]2SC1(C)C (stereo partly drawn)	CendR NRP1 mod 21.9
COc1ccc(NC(=O)NNC(=O)C(O)(c2ccccc2)c2ccccc2)cc1	CendR NRP1 mod 28
O=C(Nc1ccc(F)cc1)c1ccc(S(=O)(=O)N2CCOCC2)o1	CendR NRP1 mod 25
COC(=O)/C=c1/s/c(=C(\C#N)C(=O)NCc2ccco2)n(-c2ccccc2)c1=O	CRFBP-R2 block 77.9
COC(=O)c1ccc(CN2C(=O)C(C)N(C(=O)c3c(F)cccc3F)c3ccccc32)cc1 (stereo not drawn)	CRFBP-R2 block 58
Cn1c(O)c(N=NC(=O)C2COc3ccccc3O2)c2ccccc21 (stereo not drawn)	none
CCCCN=C(N)NC(=O)c1ccccc1	none (no result: CendR NRP1 mod, CRFBP-R2 block, CRFR2-BP ag)
CC(=O)Nc1cc2c3c(c1)CCC(=O)N3CCC2	none
CC(=O)NCc1nc2ccccc2n1Cc1ccccc1F	none
O=C(NC(=S)NCCc1ccccn1)c1ccco1	CRFBP-R2 block 53
CCCC1CCC2(CC1)CCC2OC(=O)Nc1ccc(F)cc1 (stereo not drawn)	none (no result: CendR NRP1 mod, CRFBP-R2 block, CRFR2-BP ag, proKLK7 act)
O=C(NCCO)c1ccc2c(c1)S(=O)(=O)c1ccccc1C2=O	CendR NRP1 mod 22
CCc1ccc(-c2ccc3nnc(SC)n3n2)cc1	none
CC(=O)c1cc(-c2ccccc2)c(=O)n2c1CCC2	none (no result: CendR NRP1 mod, CRFBP-R2 block, CRFR2-BP ag)
O=C1CSC(c2nn(-c3ccccc3)cc2-c2cc3ccccc3oc2=O)N1Cc1ccco1 (stereo not drawn)	CRFBP-R2 block 84
OC[C@@H]1CC[C@@H]2O[C@H](CCc3ccc(-c4ccc(F)cc4)cc3)[C@@H](n3cc(C4CC4)nn3)C[C@@H]2O1	none (no result: CendR NRP1 mod, CRFBP-R2 block, CRFR2-BP ag)
O=S1(=O)CC(N2CCCC2)CN1 (stereo not drawn)	none (no result: CendR NRP1 mod, CRFBP-R2 block, CRFR2-BP ag)
CCN1CCN(Cc2c(O)ccc3c(=O)c(-c4ccc(OC)c(OC)c4)c(C)oc23)CC1	none
O=C(CC[C@H]1O[C@@H](n2cnc3c(NC(=O)c4ccccc4)ncnc32)[C@H](O)[C@@H]1O)NCc1ccco1	none (no result: CRFBP-R2 block, CRFR2-BP ag)
Cc1cc(C(C2C(=O)CC(C)(C)CC2=O)C2C(=O)CC(C)(C)CC2=O)cc(C)c1OC(F)F	CRFR2-BP ag 58.7
NC(=O)c1cccc(S(=O)(=O)N2CC(c3ccccc3)CC2=O)c1 (stereo not drawn)	none
O=C(O)c1cc(-c2ccc(/C=C3/SC(=S)N(Cc4ccccc4)C3=O)o2)ccc1Cl	CRFR2-BP ag 208.9
CC1CCN(S(=O)(=O)c2ccc3c(c2)NC(=O)CS3)CC1	CRFBP-R2 block 62.8
Cn1nc([N+](=O)[O-])nc1Oc1ccc(C(C)(C)C)cc1	CRFBP-R2 block 76
CCOC(=O)N1CCN(C(=O)C[C@@H]2C[C@@]3(C(=O)OCC)CCCC=C3N(Cc3ccccc3)C2=O)CC1	CendR NRP1 mod 35.7 (no result: CRFBP-R2 block, CRFR2-BP ag)
C=C1CCN(C(C(=O)OC)C(C)C)S(=O)(=O)c2ccc(F)cc21 (stereo not drawn)	CendR NRP1 mod 28
CCCN1CCc2c(sc(NC(=O)c3ccc(S(=O)(=O)N(C)c4ccccc4)cc3)c2C(=O)NC)C1	CRFR2-BP ag 63.1
COc1ccc(C(=O)NC(Oc2ccccc2)C(Cl)(Cl)Cl)cc1 (stereo not drawn)	CRFBP-R2 block 113
COc1ccc(CNCCS(=O)(=O)NCc2ccc(OC)cc2)cc1	none
Cn1c(O)c(N=NC(=O)c2ccccc2O)c2ccccc21	none
COC[C@@H](OC(C)=O)[C@H]1OCc2ccccc2[C@@H]1/C=C/c1ccccc1	none (no result: CendR NRP1 mod, CRFBP-R2 block, CRFR2-BP ag)
COC1=C[C@H](C(=O)NCCOC(C)=O)[C@H](C)[C@@H](c2ccccc2)CC1=O	none (no result: CendR NRP1 mod, CRFBP-R2 block, CRFR2-BP ag)
CCCN1CCN(C(=O)CCCNC(=O)Cn2cnc3sc(C)c(C)c3c2=O)CC1	CendR NRP1 mod 26
Cc1ccc(-n2nc3c(=O)n(CC(=O)NCc4cccs4)nc(C)c3c2C)cc1	CRFBP-R2 block 63.7
C[C@@H]1/C=C/CC(=O)N2[C@H](CC(=O)N[C@@H]1c1ccccc1)C[C@@H](C)[C@H]2c1ccccc1	none (no result: CendR NRP1 mod, CRFBP-R2 block, CRFR2-BP ag)
CCN(CC(=O)Nc1ccc(OC)cc1)CC(=O)Nc1cccc(S(=O)(=O)N2CCOCC2)c1	CendR NRP1 mod 34
CCOP(=O)(OCC)c1nc(-c2ccccc2Cl)oc1N1CCOCC1	none
COC(=O)c1c(C)c2c(C)cc3ccccn3c-2c1C(=O)OC	CendR NRP1 mod 35
COC(=O)C1=C(C)N(Cc2cccc(C(F)(F)F)c2)C(=NCC2CC2)NC1c1ccc(F)cc1 (stereo not drawn)	none (no result: CendR NRP1 mod, CRFBP-R2 block, CRFR2-BP ag)
O=C(NNC(=O)c1cccs1)c1ccccc1	none
Cc1nn(-c2ccccc2)c(=O)c2ccccc12	none
